Series [1] in a line: Log d of compound was determined. It counts as physicochemical. As to conditions: octanol/water.
In series [2] the target is T1, D(2) dopamine receptor (Rattus norvegicus, UniProt P61169). Briefly: Effective concentration was determined as thymidine uptake in CHO-L6 cells transfected with the rat Dopamine receptor D2L by mitogenesis assay (intrinsic activity). It counts as functional, cell-based. Put shortly:
(§1)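 Mitogenesis assay for agonism: [³H]thymidine uptake measured in CHO-L6 cells transfected with rat D2L receptor. Intrinsic activity expressed relative to quinpirole, taken as full agonist (IA 100%). Means of three determinations.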

Series [3] addresses D(2) dopamine receptor (Rattus norvegicus) (UniProt P61169). Briefly: compound was tested for intrinsic activity for thymidine uptake in CHO-L6 cells transfected with rat Dopamine receptor D2L. Format: functional, cell-based. Put shortly: as §1
For series [4], the target named is T2, D(2) dopamine receptor (Homo sapiens, UniProt P14416). Briefly: in vitro binding affinity was determined on human Dopamine receptor D2L expressed in chinese hamster ovary(CHO) K-1 cells using [3H]NPA as radioligand. It counts as cell-based, CHO-K1. Put shortly:
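Displacement of agonist radioligand [³H]NPA from human D2L receptors expressed in CHO K-1 cells. Ki is the mean of three separate experiments, with results varying by no more than 25%.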

A further series addresses T3, D(4) dopamine receptor (Homo sapiens, UniProt P21917).
T3 sequence (P21917 whole entry): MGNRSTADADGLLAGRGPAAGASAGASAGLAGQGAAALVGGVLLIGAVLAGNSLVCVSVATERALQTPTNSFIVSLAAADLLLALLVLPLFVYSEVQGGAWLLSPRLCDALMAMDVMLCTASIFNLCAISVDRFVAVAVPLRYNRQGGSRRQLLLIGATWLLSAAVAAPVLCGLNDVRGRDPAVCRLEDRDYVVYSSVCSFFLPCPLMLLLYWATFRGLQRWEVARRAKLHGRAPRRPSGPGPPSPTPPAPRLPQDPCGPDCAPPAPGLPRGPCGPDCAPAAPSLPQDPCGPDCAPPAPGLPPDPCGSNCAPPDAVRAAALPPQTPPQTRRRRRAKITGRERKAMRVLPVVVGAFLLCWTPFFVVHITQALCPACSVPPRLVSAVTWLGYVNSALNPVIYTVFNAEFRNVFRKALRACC
Kind of series: in vitro binding affinity was determined on human Dopamine receptor D4 expressed in chinese hamster ovary(CHO) K-1 cells using [3H]spiperone as radioligand. Format: cell-based, CHO-K1. Put shortly: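 Displacement of [³H]spiperone from human D4.2 receptors expressed in CHO K-1 cells; Ki values are means of three separate experiments, which varied by no more than 25%.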

In series [5] the target is D(3) dopamine receptor (Homo sapiens, UniProt P35462). Kind of series: in vitro binding affinity was determined on human Dopamine receptor D3 expressed in chinese hamster ovary(CHO) K-1 cells using [3H]spiperone as radioligand. Format: cell-based, CHO-K1.
Sequence of D(3) dopamine receptor (Homo sapiens, UniProt P35462) (P35462 whole entry): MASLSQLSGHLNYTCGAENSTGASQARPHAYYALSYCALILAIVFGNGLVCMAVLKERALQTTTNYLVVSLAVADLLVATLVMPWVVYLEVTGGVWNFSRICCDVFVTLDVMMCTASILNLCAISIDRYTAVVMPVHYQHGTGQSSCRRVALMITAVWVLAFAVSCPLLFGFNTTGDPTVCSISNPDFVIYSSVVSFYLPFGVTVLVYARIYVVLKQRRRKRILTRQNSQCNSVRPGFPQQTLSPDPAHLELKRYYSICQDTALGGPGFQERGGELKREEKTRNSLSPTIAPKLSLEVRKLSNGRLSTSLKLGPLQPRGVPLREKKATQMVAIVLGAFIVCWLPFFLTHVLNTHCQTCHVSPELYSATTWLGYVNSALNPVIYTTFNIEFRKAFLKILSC
In series [6] the target is T4, D(3) dopamine receptor (Rattus norvegicus, UniProt P19020). Briefly: Effective concentration was determined as thymidine uptake in CHO-L6 cells transfected with the rat Dopamine receptor D3 by mitogenesis assay (intrinsic activity).
T4 sequence (P19020 whole entry): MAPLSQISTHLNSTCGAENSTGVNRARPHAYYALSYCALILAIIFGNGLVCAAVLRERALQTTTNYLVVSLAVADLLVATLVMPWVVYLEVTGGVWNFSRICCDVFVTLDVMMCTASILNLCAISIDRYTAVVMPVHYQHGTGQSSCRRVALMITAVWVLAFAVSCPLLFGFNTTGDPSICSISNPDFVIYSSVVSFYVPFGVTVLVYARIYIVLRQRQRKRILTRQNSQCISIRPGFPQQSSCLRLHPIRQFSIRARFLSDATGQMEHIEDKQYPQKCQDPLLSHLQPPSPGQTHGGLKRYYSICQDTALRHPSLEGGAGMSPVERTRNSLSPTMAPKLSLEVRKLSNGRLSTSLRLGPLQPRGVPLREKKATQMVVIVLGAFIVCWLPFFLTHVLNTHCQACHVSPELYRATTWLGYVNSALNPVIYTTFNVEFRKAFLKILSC
Series [7] is described as follows: Inhibitory concentration of lipid peroxidation (LPO). It counts as functional.
In series [8] the target is D(2) dopamine receptor (Rattus norvegicus) (UniProt P61169). Briefly: Inhibition of quinpirole (30 nM)-stimulated [3H]thymidine uptake in CHO-L6 cells transfected with the rat Dopamine receptor D2L;compound is active showing test concentration ranging from 0.1 nM - 1 uM. It counts as functional, cell-based.
Sequence of D(2) dopamine receptor (Rattus norvegicus) (P61169 whole entry): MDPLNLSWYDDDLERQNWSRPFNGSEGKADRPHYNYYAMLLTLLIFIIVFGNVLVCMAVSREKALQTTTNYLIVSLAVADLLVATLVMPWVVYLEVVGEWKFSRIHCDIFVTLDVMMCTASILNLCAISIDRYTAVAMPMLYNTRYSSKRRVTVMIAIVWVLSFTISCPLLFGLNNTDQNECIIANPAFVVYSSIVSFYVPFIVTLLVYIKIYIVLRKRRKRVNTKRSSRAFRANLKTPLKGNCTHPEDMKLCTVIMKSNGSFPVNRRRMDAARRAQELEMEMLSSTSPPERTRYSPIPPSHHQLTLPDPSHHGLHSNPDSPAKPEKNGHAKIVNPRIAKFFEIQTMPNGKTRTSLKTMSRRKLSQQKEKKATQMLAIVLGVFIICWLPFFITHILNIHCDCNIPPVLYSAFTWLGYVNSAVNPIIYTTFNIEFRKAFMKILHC
The target of series [9] is D(3) dopamine receptor (Rattus norvegicus) (UniProt P19020). The note with it: CHO-L6.
Sequence of D(3) dopamine receptor (Rattus norvegicus) (P19020 whole entry): as the sequence (P19020 whole entry) above
For series [10], the target named is D(2) dopamine receptor (Rattus norvegicus) (UniProt P61169). Kind of series: Inhibition of quinpirole (30 nM)-stimulated [3H]thymidine uptake in CHO-L6 cells transfected with the rat Dopamine receptor D2L; NA is not active. Format: functional, cell-based.
Series [11] deals with D(3) dopamine receptor (Rattus norvegicus) (UniProt P19020). The note with it: CHO-L6. The source holds these as a separate data set.
In series [12] the target is T2, D(2) dopamine receptor. Briefly: in vitro binding affinity was determined on human Dopamine receptor D2L expressed in chinese hamster ovary(CHO) K-1 cells using [3H]-0437 as radioligand. It counts as cell-based, CHO-K1. Put shortly: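 Human DA D2L receptor expressed in CHO K-1 cells; agonist radioligand displacement ([³H]N-0437 or [³H]NPA); Ki as mean of three separate experiments, varying by no more than 25%.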

For series [13], the target named is T2, D(2) dopamine receptor. Kind of series: in vitro binding affinity was determined on human Dopamine receptor D2L expressed in chinese hamster ovary(CHO) K-1 cells using [3H]spiperone as radioligand. Format: cell-based, CHO-K1. Put shortly: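 Antagonist binding: displacement of [³H]spiperone from human DA D2L, D3 or D4.2 receptors expressed in CHO K-1 cells; Ki as mean of three separate experiments, varying by no more than 25%; high- and low-affinity Ki reported separately where applicable.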

The target in series [14] is T4, D(3) dopamine receptor. Kind of series: Effective concentration was determined as thymidine uptake in CHO-L6 cells transfected with the rat Dopamine receptor D3 by mitogenesis assay. Format: functional, cell-based.
Series [15] concerns the target T1, D(2) dopamine receptor. Briefly: Effective concentration was determined as thymidine uptake in CHO-L6 cells transfected with the rat Dopamine receptor D2L by mitogenesis assay. It counts as functional, cell-based. Put shortly:
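Agonism read as [³H]thymidine uptake (mitogenesis) in CHO-L6 cells transfected with rat DA D2L receptor; intrinsic activity expressed relative to quinpirole (full agonist, IA 100%); test concentrations 0.1 nM to 1 µM; means of three determinations ± SEM.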

Series [16] addresses D(2) dopamine receptor (Rattus norvegicus) (UniProt P61169). Kind of series: Inhibition of quinpirole (30 nM)-stimulated [3H]thymidine uptake in CHO-L6 cells transfected with the rat Dopamine receptor D2L; compound is active showing test concentration ranging from 0.1 nM - 1 uM. It counts as functional, cell-based.

SMILES strings stand for the structures. Activity calls are given as the source filed them. The rule behind the calls is not given here.

T1 sequence (P61169 whole entry): as the sequence (P61169 whole entry) above
T2 sequence (P14416 whole entry): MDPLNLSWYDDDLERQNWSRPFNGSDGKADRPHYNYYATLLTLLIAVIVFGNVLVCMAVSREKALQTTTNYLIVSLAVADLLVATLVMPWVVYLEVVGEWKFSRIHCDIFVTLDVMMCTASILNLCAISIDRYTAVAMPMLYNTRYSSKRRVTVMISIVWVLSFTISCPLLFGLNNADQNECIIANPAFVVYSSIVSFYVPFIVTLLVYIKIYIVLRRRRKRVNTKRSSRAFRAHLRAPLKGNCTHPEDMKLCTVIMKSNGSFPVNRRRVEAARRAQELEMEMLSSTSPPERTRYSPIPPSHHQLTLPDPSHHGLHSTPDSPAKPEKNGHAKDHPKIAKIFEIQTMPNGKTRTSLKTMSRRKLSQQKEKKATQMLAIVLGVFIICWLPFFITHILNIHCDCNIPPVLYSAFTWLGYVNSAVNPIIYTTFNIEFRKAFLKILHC

On to `CCCN(CCC)C1Cc2cc3nc(N)sc3cc2C1` (centres undefined), for which the log distribution coefficient (logD) in series [1] is 1.66. Also, the EC50 was 5.7 nM on D(2) dopamine receptor [2] and > 1000 nM on D(3) dopamine receptor [6]. The Intrinsic activity in series [3] turned out to be 28%. Further, the Ki at D(2) dopamine receptor [4] stood at 27 nM; on D(4) dopamine receptor, 272 nM; on D(3) dopamine receptor [5], 1.4 nM. Moreover, in series [7], the IC50 was found to be 60000 nM. Moreover, the Inhibitory activity result in series [8] and in series [9] was “Active” throughout.

Turning to `CCCN(CCC)C1Cc2ccc3nc(N)sc3c2C1` (centres undefined), the values for the 50% effective concentration (EC50) on D(2) dopamine receptor [2] and at D(3) dopamine receptor [6] were 18.7 nM and > 1000 nM, respectively. For the same compound, the NA entry in [10] is “inactive”. Further, the Intrinsic activity in [3] was determined as 71%. Further, the Ki on D(2) dopamine receptor [4] was found to be 500 nM; on D(3) dopamine receptor [5], 11 nM. In addition, the concentration for half-maximal inhibition (IC50) was > 10000 nM on D(4) dopamine receptor and 30000 nM in [7]. The Inhibitory activity entry in [11] was “Active”.

In the case of `CCCN(CCC)C1COc2c(ccc3sc(N)nc23)C1` (centres undefined), the Ki stood at 536 nM at D(2) dopamine receptor [12], 1400 nM at D(3) dopamine receptor [5] and 3510 nM on D(2) dopamine receptor [13]. Besides, the IC50 in [7] amounted to 5000 nM.

Consider `CCCNC1Cc2cc3nc(N)sc3cc2C1` (centres undefined), for which, in series [1], the pH-dependent lipophilicity (logD) was 0.19. Moreover, the Ki at D(2) dopamine receptor [4] is 1350 nM; on D(4) dopamine receptor, > 3330 nM; on D(3) dopamine receptor [5], > 10000 nM. In series [7], the IC50 is > 100000 nM.

In series [3], `CCCN[C@H]1CCc2nc(N)sc2C1` [PRAMIPEXOLE] displayed an Intrinsic activity of 90%. On D(3) dopamine receptor [14], this compound returned an EC50 of 0.21 nM.

As to `CCCN(CCC)C1COc2ccc3nc(N)sc3c2C1` (centres undefined), the figures for the concentration for a half-maximal effect (EC50) on D(2) dopamine receptor [15] and on D(3) dopamine receptor [14] were 148 nM and > 1000 nM, respectively. Also, the Inhibitory activity result in series [16] and in [9] was “Active” throughout. This compound also gave an Intrinsic activity in series [3] of 7%. The inhibition constant (Ki) at D(2) dopamine receptor [12] amounted to 47 nM; on D(3) dopamine receptor [5], 510 nM; at D(2) dopamine receptor [13] it was 5920 nM. This compound also yielded an IC50 in [7] of 50000 nM.

Source of the values: ChEMBL document CHEMBL1133651, “Thiazoloindans and thiazolobenzopyrans: a novel class of orally active central dopamine (partial) agonists” (J Med Chem, 2000).
